Among the data in ChEMBL document CHEMBL1135105, “Design, synthesis and biochemical evaluation of AC ring mimics as novel inhibitors of the enzyme estrone sulfatase (ES)” (Bioorg Med Chem Lett, 2002) are inhibition, IC50 and logP values, retold here.

Data set [1] deals with T1, Steryl-sulfatase (Homo sapiens) (UniProt P08842).
T1 sequence (whole entry): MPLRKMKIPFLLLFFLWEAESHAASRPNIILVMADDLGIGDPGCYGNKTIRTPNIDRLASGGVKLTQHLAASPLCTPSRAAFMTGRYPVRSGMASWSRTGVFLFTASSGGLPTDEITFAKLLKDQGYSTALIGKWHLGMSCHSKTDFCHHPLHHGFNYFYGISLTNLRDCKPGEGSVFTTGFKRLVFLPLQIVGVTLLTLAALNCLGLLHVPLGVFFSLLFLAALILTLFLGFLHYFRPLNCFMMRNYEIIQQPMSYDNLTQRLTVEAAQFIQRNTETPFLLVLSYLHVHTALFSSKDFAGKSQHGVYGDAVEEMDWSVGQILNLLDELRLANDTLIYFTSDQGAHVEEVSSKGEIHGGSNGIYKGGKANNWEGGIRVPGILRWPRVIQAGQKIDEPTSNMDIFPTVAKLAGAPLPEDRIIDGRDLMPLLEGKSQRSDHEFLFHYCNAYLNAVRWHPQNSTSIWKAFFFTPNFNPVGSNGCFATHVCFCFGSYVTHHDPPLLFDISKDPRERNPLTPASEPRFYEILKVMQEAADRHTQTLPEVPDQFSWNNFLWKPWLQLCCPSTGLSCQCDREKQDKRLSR
Briefly: Compound was evaluated for its percent inhibition against the estrone sulfatase enzyme at a concentration of 5 uM. A digest of the protocol: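 Placental microsomes, diluted to 115 µg/mL in 0.05 M Tris-HCl pH 7.2, are pre-warmed 5 min at 37 °C. They are added to tubes holding [3H]estrone sulfate (300,000 dpm) and inhibitor, which was dried from ethanol under nitrogen. Incubation runs 20 min at 37 °C and is quenched with toluene. Radioactivity in the toluene extract is counted. Triplicates are run alongside no-inhibitor controls and boiled-microsome blanks.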

For the next data set, the target named is T2, Steryl-sulfatase (Homo sapiens, UniProt P08842).
T2 sequence (P08842 whole entry): T1 sequence (whole entry)
Kind of data set: Compound was evaluated for its inhibitory activity against estrone sulfatase enzyme. The essentials:
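They are added to tubes holding [3H]estrone sulfate (300,000 dpm) and inhibitor, which was dried from ethanol under nitrogen. Incubation runs 20 min at 37 °C and is quenched with toluene. Radioactivity in the toluene extract is counted. Triplicates are run alongside no-inhibitor controls and boiled-microsome blanks.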

A short description of data set [2]: Partition coefficient (logP). The note with it: octanol/water. It is filed as physicochemical.
Data set [3] has as its target T1, Steryl-sulfatase (Homo sapiens). Particulars: 10 uM.

The term inhibition denotes the change of the read-out against control, counted positive when it falls. High values mean a strong effect, low ones a weak effect. The logP is the decadic logarithm of the partition coefficient of the neutral form, usually between octanol and water. A lower logP goes with a more hydrophilic compound. On to `N#Cc1ccc(-c2ccc(OS(N)(=O)=O)cc2)cc1`, for which the inhibition in data set [1] was found to be 44.2%. The IC50 at Steryl-sulfatase worked out at 6.7 uM tube-1. The logP in data set [2] amounted to 3.48.

In data set [1], `CCOC(=O)c1ccc(-c2ccc(OS(N)(=O)=O)cc2)cc1` showed an inhibition of 53.4%. The IC50 at Steryl-sulfatase stood at 4.2 uM tube-1. For the same compound, the logP in data set [2] was determined as 3.52.

In data set [1], `NS(=O)(=O)Oc1ccc2c3c(c(=O)oc2c1)CCCCC3` [IROSUSTAT] returned an inhibition of 86.8%. In addition, the logP in data set [2] came to 2.65.

`C[C@]12CC[C@@H]3c4ccc(OS(N)(=O)=O)cc4CCC3[C@@H]1CCC2=O` (single isomer, unassigned) [EMATE]: the IC50 at Steryl-sulfatase came to 0.1 uM tube-1. The compound further displayed a logP in data set [2] of 3.87.

For the compound `CCCOC(=O)c1ccc(-c2ccc(OS(N)(=O)=O)cc2)cc1`, the inhibition in data set [1] was determined as 60.5%. Further, the IC50 at Steryl-sulfatase was 3.5 uM tube-1. In data set [2], this compound had a logP of 3.99.

As for `Cc1cc(=O)oc2cc(OS(N)(=O)=O)ccc12`, the IC50 against Steryl-sulfatase is listed as 10 uM tube-1. In data set [2], the logP came to 1.7. This compound also returned an inhibition in data set [3] of 47.6%.

On to `CCCCOC(=O)c1ccc(-c2ccc(OS(N)(=O)=O)cc2)cc1`, for which the inhibition in data set [1] stood at 48.4%. On Steryl-sulfatase, this compound returned an IC50 of 5.8 uM tube-1. Moreover, in data set [2], the logP stood at 4.38.

In data set [1], `COC(=O)c1ccc(-c2ccc(OS(N)(=O)=O)cc2)cc1` returned an inhibition of 44.2%. The IC50 against Steryl-sulfatase came out at 5.2 uM tube-1. For the same compound, the logP in data set [2] amounted to 3.18.

As for `NS(=O)(=O)Oc1ccc(-c2ccccc2)cc1`, the inhibition in data set [1] turned out to be 5.5%. On Steryl-sulfatase, the IC50 is 76.1 uM tube-1. The compound further showed a logP in data set [2] of 3.45.
